The source made the active and inactive calls. The calls are words filed in the database; no cut-off is given here. Bounds are passed on as bounds.

Assay [1] relates to HepG2. As to the kind of experiment: Induction of apoptosis in human HepG2 cells assessed as live cells at 10 uM after 48 hrs by annexin V-FITC/propidium iodide staining based flow cytometry (reference value: 96.7%). In kind it is functional.
For assay [2], the system named is MDA-MB-231. Briefly: Induction of apoptosis in human MDA-MB-231 cells assessed as early apoptotic cells at 10 uM after 48 hrs by annexin V-FITC/propidium iodide staining based flow cytometry (reference value: 0.4%). In kind it is functional.
In assay [3] the test system is MDA-MB-231. Briefly: Induction of apoptosis in human MDA-MB-231 cells assessed as necrotic cells at 10 uM after 48 hrs by annexin V-FITC/propidium iodide staining based flow cytometry (reference value: […]). In kind it is functional.
Assay [4] relates to NCI-H460. Briefly: Induction of apoptosis in human NCI-H460 cells assessed as early apoptotic cells at 10 uM after 48 hrs by annexin V-FITC/propidium iodide staining based flow cytometry (reference value: 0.11%). In kind it is functional.
The subject of assay [5] is NCI-H460. As to the kind of experiment: Induction of apoptosis in human NCI-H460 cells assessed as late apoptotic cells at 10 uM after 48 hrs by annexin V-FITC/propidium iodide staining based flow cytometry (reference value: 1.29%). In kind it is functional.
For assay [6], the system named is MDA-MB-231. Briefly: Induction of apoptosis in human MDA-MB-231 cells assessed as late apoptotic cells at 10 uM after 48 hrs by annexin V-FITC/propidium iodide staining based flow cytometry (reference value: 1.53%). In kind it is functional.
Assay [7] relates to NCI-H460. Briefly: Induction of apoptosis in human NCI-H460 cells assessed as live cells at 10 uM after 48 hrs by annexin V-FITC/propidium iodide staining based flow cytometry (reference value: 97.3%). In kind it is functional.
The test system of assay [8] is Hep 3B2. As to the kind of experiment: Induction of apoptosis in human Hep3B cells assessed as live cells at 10 uM after 48 hrs by annexin V-FITC/propidium iodide staining based flow cytometry (reference value: 97.9%). In kind it is functional.
The test system of assay [9] is A549. Briefly: Induction of apoptosis in human A549 cells assessed as early apoptotic cells at 10 uM after 48 hrs by annexin V-FITC/propidium iodide staining based flow cytometry (reference value: 0.41%). In kind it is functional.
For assay [10], the system named is A549. As to the kind of experiment: Induction of apoptosis in human A549 cells assessed as late apoptotic cells at 10 uM after 48 hrs by annexin V-FITC/propidium iodide staining based flow cytometry (reference value: 0.88%). In kind it is functional.
Assay [11] has as its system HepG2. Briefly: Induction of apoptosis in human HepG2 cells assessed as late apoptotic cells at 10 uM after 48 hrs by annexin V-FITC/propidium iodide staining based flow cytometry (reference value: 0.64%). In kind it is functional.
The test system of assay [12] is Hep 3B2. Briefly: Induction of apoptosis in human Hep3B cells assessed as late apoptotic cells at 10 uM after 48 hrs by annexin V-FITC/propidium iodide staining based flow cytometry (reference value: 5.25%). In kind it is functional.
Assay [13] deals with Hep 3B2. Briefly: Induction of apoptosis in human Hep3B cells assessed as necrotic cells at 10 uM after 48 hrs by annexin V-FITC/propidium iodide staining based flow cytometry (reference value: 4.97%). In kind it is functional.
In assay [14] the test system is T47D. As to the kind of experiment: Induction of apoptosis in human T47D cells assessed as early apoptotic cells at 10 uM after 48 hrs by annexin V-FITC/propidium iodide staining based flow cytometry (reference value: 7.7%). In kind it is functional.
The test system of assay [15] is Hep 3B2. As to the kind of experiment: Cytotoxicity against human Hep3B cells assessed as reduction in cell viability after 72 hrs by CCK8 assay.
The test system of assay [16] is A549. As to the kind of experiment: Induction of apoptosis in human A549 cells assessed as live cells at 10 uM after 48 hrs by annexin V-FITC/propidium iodide staining based flow cytometry (reference value: 92.7%). In kind it is functional.
Assay [17] has as its system HepG2. As to the kind of experiment: Induction of apoptosis in human HepG2 cells assessed as early apoptotic cells at 10 uM after 48 hrs by annexin V-FITC/propidium iodide staining based flow cytometry (reference value: 0.3%). In kind it is functional.
The test system of assay [18] is MDA-MB-231. Briefly: Induction of apoptosis in human MDA-MB-231 cells assessed as live cells at 10 uM after 48 hrs by annexin V-FITC/propidium iodide staining based flow cytometry (reference value: 98.1%). In kind it is functional.
Assay [19] has as its system T47D. Briefly: Induction of apoptosis in human T47D cells assessed as late apoptotic cells at 10 uM after 48 hrs by annexin V-FITC/propidium iodide staining based flow cytometry (reference value: 6.16%). In kind it is functional.
The subject of assay [20] is A549. Briefly: Induction of apoptosis in human A549 cells assessed as necrotic cells at 10 uM after 48 hrs by annexin V-FITC/propidium iodide staining based flow cytometry (reference value: […]%). In kind it is functional.
Assay [21] relates to T47D. As to the kind of experiment: Induction of apoptosis in human T47D cells assessed as necrotic cells at 10 uM after 48 hrs by annexin V-FITC/propidium iodide staining based flow cytometry (reference value: 0.8%). In kind it is functional.
The test system of assay [22] is 4T1. Briefly: Antitumor activity against mouse Fluc-labeled 4T1 cells implanted in Balb/c mouse assessed as reduction in tumor weight at 130 mg/kg, ip administered daily for 18 days measured after 8 to 25 days. In kind it is functional, organism-based. The method in brief: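 Luciferase (Fluc) reporter introduced into 4T1 cells by lentiviral transduction. Cells implanted orthotopically into mammary fat pads of female BALB/c mice aged 6–8 weeks. Once tumours averaged 100 mm3, dosing was daily by IP injection. Bioluminescence imaging was done at days 8 and 25 to reflect viable tumour cell number. Tumour weight was recorded at study end.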

Assay [23] relates to HepG2. As to the kind of experiment: Induction of apoptosis in human HepG2 cells assessed as necrotic cells at 10 uM after 48 hrs by annexin V-FITC/propidium iodide staining based flow cytometry (reference value: 2.32%). In kind it is functional.
Assay [24] relates to NCI-H460. Briefly: Induction of apoptosis in human NCI-H460 cells assessed as necrotic cells at 10 uM after 48 hrs by annexin V-FITC/propidium iodide staining based flow cytometry (reference value: 1.34%). In kind it is functional.
Assay [25] has as its system T47D. As to the kind of experiment: Induction of apoptosis in human T47D cells assessed as live cells at 10 uM after 48 hrs by annexin V-FITC/propidium iodide staining based flow cytometry (reference value: 85.3%). In kind it is functional.
Assay [26] deals with T47D. Briefly: Cell cycle arrest in human T47D cells assessed as accumulation at G0/G1 phase after 24 hrs by propidium iodide staining based flow cytometry. In kind it is functional. Summed up:
(§1)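 Cells were exposed for 24 h to a range of concentrations (625 nM, 2.5 and 10 µM), with DMSO vehicle as control. They were then stained with propidium iodide and analysed by flow cytometry to obtain the percentages of cells in G0/G1, S and G2 phases.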

Assay [27] has as its system A549. As to the kind of experiment: Cytotoxicity against human A549 cells assessed as reduction in cell viability after 72 hrs by CCK8 assay. The conditions noted are these: A549, 72 h. In kind it is functional, cell-based.
The subject of assay [28] is HepG2. As to the kind of experiment: Cytotoxicity against human HepG2 cells assessed as reduction in cell viability after 72 hrs by CCK8 assay. In kind it is functional, cell-based. Conditions: HepG2, 72 h.
For assay [29], the system named is MDA-MB-231. Briefly: Cytotoxicity against human MDA-MB-231 cells assessed as reduction in cell viability after 72 hrs by CCK8 assay. In kind it is functional, cell-based. Conditions: MDA-MB-231, 72 h.
The subject of assay [30] is T47D. Briefly: Cytotoxicity against human T47D cells assessed as reduction in cell viability after 72 hrs by CCK8 assay. In kind it is functional, cell-based.
Assay [31] concerns 4T1. Briefly: Cytotoxicity against mouse 4T1 cells assessed as reduction in cell viability after 72 hrs by CCK8 assay. In kind it is functional, cell-based. Conditions: 4T1, 72 h.
Assay [32] concerns HepG2. Briefly: Cell cycle arrest in human HepG2 cells assessed as accumulation at G0/G1 phase after 24 hrs by propidium iodide staining based flow cytometry. In kind it is functional. Summed up:
as §1

The subject of assay [33] is 4T1. Briefly: Antitumor activity against mouse Fluc-labeled 4T1 cells implanted in Balb/c mouse assessed as tumor growth inhibition at 130 mg/kg, po administered daily via gavage for 18 days by bioluminescence assay relative to control. In kind it is functional. Conditions: 4T1, po, 432 h, read-out: TGI.
Assay [34] relates to NCI-H460. As to the kind of experiment: Cell cycle arrest in human NCI-H460 cells assessed as accumulation at G0/G1 phase after 24 hrs by propidium iodide staining based flow cytometry. In kind it is functional. Summed up: as §1
In assay [35] the test system is 4T1. As to the kind of experiment: Antitumor activity against mouse Fluc-labeled 4T1 cells implanted in Balb/c mouse assessed as tumor growth inhibition at 130 mg/kg, ip administered daily for 18 days measured after 8 to 25 days by bioluminescence assay relative to control. In kind it is functional. The conditions noted are these: 4T1, ip, read-out: TGI.
The test system of assay [36] is MDA-MB-468. As to the kind of experiment: Cytotoxicity against human MDA-MB-468 cells assessed as reduction in cell viability after 72 hrs by CCK8 assay. In kind it is functional, cell-based. Conditions: MDA-MB-468, 72 h.
Assay [37] concerns A549. As to the kind of experiment: Cell cycle arrest in human A549 cells assessed as accumulation at G0/G1 phase after 24 hrs by propidium iodide staining based flow cytometry. In kind it is functional. Summed up: as §1
Assay [38] relates to MDA-MB-231. As to the kind of experiment: Cell cycle arrest in human MDA-MB-231 cells assessed as accumulation at G0/G1 phase after 24 hrs by propidium iodide staining based flow cytometry. In kind it is functional. Summed up: as §1
Assay [39] has as its system Hep 3B2. Briefly: Cell cycle arrest in human Hep3B cells assessed as accumulation at G0/G1 phase after 24 hrs by propidium iodide staining based flow cytometry. In kind it is functional. The method in brief:
as §1

For assay [40], the system named is NCI-H1299. As to the kind of experiment: Cytotoxicity against human NCI-H1299 cells assessed as reduction in cell viability after 72 hrs by CCK8 assay. In kind it is functional, cell-based. The conditions noted are these: NCI-H1299, 72 h.
Assay [41] concerns NCI-H460. Briefly: Cytotoxicity against human NCI-H460 cells assessed as reduction in cell viability after 72 hrs by CCK8 assay. In kind it is functional, cell-based. Conditions: NCI-H460, 72 h.

On to `O=C(CCCCCCC(=O)Nc1ccccc1)NO` [VORINOSTAT], for which the Activity stood at 74.9% in assay [1]; 3.74% in assay [2]; 2.72% in assay [3]; 2.2% in assay [4]; 6.4% in [5]; 18.7% in assay [6]. Besides, the Activity in [7] came to 86.6%; in assay [8], 53.2%; in [9], 6.41%; in assay [10] it was 33.4%; in assay [11], 14%; in assay [12] it was 32.8%. Also, the Activity in assay [13] is given as 3.43%; in assay [14], 48.6%; in assay [16], 42.1%; in [17], 5.43%; in assay [18], 74.8%; in [19] it was 26.4%. For the same compound, the Activity in assay [20] was 18.1%; in [21], 4.48%; in assay [23], 5.69%; in assay [24] it was 4.81%; in assay [25] it was 20.4%. Besides, in assay [15], the IC50 is 2.3 µM. In assay [22], the outcome was Active.
`CN(C)C(=O)c1cc2cnc(Nc3ccc(N4CCNCC4)cn3)nc2n1C1CCCC1` [RIBOCICLIB]: the result in assay [26], in assay [32], in assay [34], in [37], in assay [38] and in assay [39] was Active. In assay [22], the outcome was Active. Moreover, the half-maximal inhibitory concentration (IC50) in assay [27] was greater than 10 µM; in [28], greater than 10 µM; in assay [29], greater than 10 µM; in assay [30] it was 6.23 µM; in assay [15], greater than 10 µM; in assay [31] it was greater than 10 µM. The figures for the IC50 in [36], in [40] and in assay [41] were greater than 10 µM, 5.46 µM and greater than 10 µM, respectively. In addition, the inhibition in vivo at 130 mg/kg is 38.9% in assay [33] and 68.5% in assay [35].
